# Assay results pooled from the literature.
# Target: Histamine H3 receptor (HRH3, Homo sapiens, UniProt Q9Y5N1)
SMILES,observed,technique,concentration,inhibition [%]
N#Cc1cc(Cn2c(N3CCCC3)nc3ccccc32)ccc1F,ligand displacement,,10 µM,1.97
CN1CCN(CCCOc2ccc(=O)n(-c3ccc(Cl)c(Cl)c3)n2)CC1,ligand displacement,,1 µM,38.2
CCN(CC)c1ccc(C2Nc3ccc(C(=O)c4ccccc4)cc3NC3=C2C(=O)CC(C)(C)C3)cc1 (stereo not drawn),ligand displacement,radioligand,10 µM,43
CCS(=O)(=O)c1cc2cc(C[C@](O)(CC(C)(C)c3ccc(F)cc3C(N)=O)C(F)(F)F)[nH]c2cn1,ligand displacement,,10 µM,11.7
CCCNc1nc2ccccc2n1Cc1ccc(Cl)cc1,ligand displacement,,10 µM,-5.56
COc1ccc(-n2nc(OCCCN3CCCCC3)ccc2=O)cc1,ligand displacement,,1 µM,23.3
O=C(c1ccc(F)cc1)N(Cc1ccccc1)C1CCCCC1,cell-free assay,,10 µM,15
CCN(Cc1ccccc1C(F)(F)F)C(=O)C1CCN(S(=O)(=O)c2ccc3[nH]ncc3c2)CC1,ligand displacement,radioligand,10 µM,6
CC(=O)Nc1ncc(CN2CCC[C@H](Cc3cc(C)nc(C)c3)C2)s1,ligand displacement,,10 µM,10.8
